Screen size: about 360,000 compounds; about 950 (0.26%) were called active.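 Rule for the calls: active = inhibition above a per-plate limit, mean inhibition of low control wells plus 3 SD (cut at about 25% in these data); inactive = the rest.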 The full list was thinned out, with actives kept by preference.
biological target: ADP-ribosylation factor GTPase-activating protein 1 (Rattus norvegicus) (UniProt Q62848); assay: blockers of ARFGAP1-stimulated ARF1 GTP hydrolysis – biochemical, fluorescence polarization, GDP tracer, primary screen (AID 651572); conditions: GDP FP detection, at 16.5 µM, hits give high values;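 note: 0% = DMSO wells with enzyme and 100% = wells lacking Arfgap1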
Sequence (Q62848 1-136 limits assumed): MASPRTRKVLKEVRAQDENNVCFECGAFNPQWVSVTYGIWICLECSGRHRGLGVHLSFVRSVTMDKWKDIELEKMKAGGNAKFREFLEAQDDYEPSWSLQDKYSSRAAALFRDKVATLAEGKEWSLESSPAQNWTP
How it was run: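 Repeats: one replicate per compound; assay system: rat Arfgap1 catalytic domain, aa 1-136; times: enzyme reaction 120 min at 25 °C after 20 min preincubation; detection: FP of antibody-bound GDP Alexa 633 tracer, ex 620/em 688 nm; benchmarks: high control wells lacking Arfgap1, low control full reaction with DMSO; reagent: human ARF1(Δ1-17)-GTP substrate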

How did the inhibition turn out when COC(=O)[C@]12C[C@H](CC(=O)N3CCN(C(=O)C4CC4)CC3)C(=O)N(Cc3ccc4c(c3)OCO4)C1=C[C@H](C(C)(C)C)O[C@@H]2C was run?
Its inhibition is 11.2% (inactive).

With COc1ccc(C(O)c2nc(-c3ccc(OC)nc3)cs2)cc1 (stereo unspecified) as the compound, how does the inhibition read?
The inhibition was 6.07% (inactive).

How did the inhibition turn out when COC(=O)C1=C(C)N(Cc2ccc(C(F)(F)F)cc2)C(=NCc2ccc(C(F)(F)F)cc2)NC1c1cccc(Cl)c1 (stereo unspecified) was run?
The inhibition was 9.23% (inactive).

For COC(=O)[C@]12C[C@H](CC(=O)NCCCCc3ccccc3)C(=O)N(Cc3ccc4c(c3)OCO4)C1=C[C@H](C(C)(C)C)O[C@@H]2C, which inhibition is on record?
The inhibition was 2.49% (inactive).

Which inhibition does the source give for Cn1c(=O)[nH]c(=O)c2c1nc(N1CCN(CCO)CC1)n2CCSc1nc2ccccc2s1 here?
Its inhibition is 38.1% (active).

Which inhibition does the source give for Cc1ccccc1C(=O)N[C@H](C(=O)N1CCC[C@H]1C(=O)NCc1ccccc1)C(C)C here?
Its inhibition is -4.95% (inactive).

COc1cccc(CNc2nc(C(F)(F)F)nc3ccccc23)c1 was tested. Which inhibition did it give?
The inhibition was 27.8% (active).

How did the inhibition turn out when Nc1ncnc2c1ncn2[C@@H]1O[C@H](C(=O)N[C@@H](CCc2ccccc2)C(=O)NCC(=O)N2CCOCC2)[C@@H](O)[C@H]1O was run?
The inhibition was -17.3% (inactive).

Which inhibition does the source give for CCN1C(=O)N[C@@H]2C[C@H](C(=O)N3CCCC3)[C@H](C)[C@H](c3ccccc3)C[C@@H]21 here?
The inhibition was -0.64% (inactive).

Which inhibition does the source give for CC(C)n1c(=O)[nH]c2cc(C(=O)Nc3ccccc3)ccc21 here?
Its inhibition is 9.47% (inactive).

How did the inhibition turn out when COc1cccc(CNC(=O)[C@H]2CCCN2C(=O)[C@H]2CCCN2C(=O)c2cc(F)cc(F)c2)c1 was run?
The inhibition was 9.87% (inactive).

With Cc1cccc(OCC(O)CN2CCN(S(=O)(=O)c3ccc(C)cc3C)CC2)c1 (stereo unspecified) as the compound, how does the inhibition read?
Its inhibition is 10.2% (inactive).

Which inhibition does the source give for CC(C)(C)n1nc(C2CC2)c(Br)c1NC(=O)c1ccccc1F here?
Its inhibition is -8.2% (inactive).

With CC[C@H](NC(=O)[C@H](Cc1ccccc1)NC(=O)[C@H]1O[C@@H](n2cnc3c(=O)[nH]c(N)nc32)[C@H](O)[C@@H]1O)c1ccccc1 as the compound, how does the inhibition read?
Its inhibition is 10% (inactive).

How did the inhibition turn out when O=S1(=O)c2c(cccc2N2CCCC2)O[C@H](COCc2ccccc2)CN1C1CC1 was run?
The inhibition was -15.6% (inactive).

With CN(C)CCNC(=O)c1cccc(-c2cnc3c(NC=O)cc(-c4cccc(C(F)(F)F)c4)cn23)c1 as the compound, how does the inhibition read?
The inhibition was 5.54% (inactive).

How did the inhibition turn out when Cc1ccc2nc(SCC(=O)N3CCN(c4ccccc4)CC3)nc(=O)n2c1 was run?
The inhibition was 22.7% (inactive).

How did the inhibition turn out when COc1ccc(CNC(=O)C(C)NCc2ccccc2Cl)cc1 (stereo unspecified) was run?
Its inhibition is -1.63% (inactive).

Cc1ccc(N)cc1CN1CCN(c2ncc(Cc3ccccc3)cn2)CC1 was tested. Which inhibition did it give?
Its inhibition is -5.78% (inactive).

For COc1cccc(NC(=O)N(C)C[C@@H]2OCc3cn(nn3)CCCC(=O)N([C@@H](C)CO)C[C@H]2C)c1, which inhibition is on record?
The inhibition was 2.11% (inactive).

For CCNS(=O)(=O)c1ccc(NC(=O)c2cncc(Br)c2)cc1, which inhibition is on record?
The inhibition was -3.5% (inactive).

With COc1ccc(-c2cc3nc(NCCOc4ccccc4)ccn3n2)cc1 as the compound, how does the inhibition read?
Its inhibition is 22.7% (inactive).

Which inhibition does the source give for CCn1c(SCC(=O)N2CCCC2=O)nc2ccccc21 here?
Its inhibition is -1.54% (inactive).

How did the inhibition turn out when O=C(/C=C/c1cn(-c2ccccc2)nc1-c1ccc2c(c1)OCCO2)NCCCN1CCOCC1 was run?
Its inhibition is 25.8% (active).

How did the inhibition turn out when COC(=O)C1=C(C)N(Cc2ccccc2C(F)(F)F)C(=NCC2CC2)NC1c1cccc(Cl)c1 (stereo unspecified) was run?
Its inhibition is -11.5% (inactive).

For CCN(CC)c1ccc(NC(=O)CN2CCN(c3ccccn3)CC2)cc1, which inhibition is on record?
The inhibition was 45.5% (active).

With CCC(=C/c1sc2ccc3ccccc3c2[n+]1C)/C=C1\Sc2ccc3ccccc3c2N1C as the compound, how does the inhibition read?
The inhibition was 39.3% (active).

Which inhibition does the source give for CC(C)(C)NC(=O)CSc1nnc(NC(=O)CCc2ccccc2)s1 here?
The inhibition was 0.73% (inactive).

How did the inhibition turn out when Cc1ccc(NC(=O)N2c3ccccc3SC2c2ccco2)c(C)c1 (stereo unspecified) was run?
Its inhibition is -11.2% (inactive).

With COc1cccc(-c2cc(CNC(=O)[C@@H](Cc3ccccc3)NC(=O)[C@H]3O[C@@H](n4cnc(C(N)=O)n4)[C@H](O)[C@@H]3O)no2)c1 as the compound, how does the inhibition read?
Its inhibition is -9.08% (inactive).

Which inhibition does the source give for CCCCCCCCN1C(=O)[C@@H](CC(=O)NCc2ccc(C)o2)C[C@@]2(C(=O)OC)C1=C[C@H](C(C)(C)C)O[C@@H]2C here?
The inhibition was 13.1% (inactive).

With COc1cccc(CNC(=O)[C@H]2CCCN2C(=O)[C@H]2CCCN2C(=O)c2ccc(F)cc2)c1 as the compound, how does the inhibition read?
The inhibition was 2.29% (inactive).

Nc1[nH]c(C(=O)c2ccccc2)c(-c2ccc(Cl)cc2Cl)c1C(=O)c1ccccc1 was tested. Which inhibition did it give?
The inhibition was -3.18% (inactive).

How did the inhibition turn out when CCCc1nc2oc3c(OCC)ncnc3c2c2c1COC(C)(C)C2 was run?
The inhibition was 16.9% (inactive).

How did the inhibition turn out when CCOC(=O)c1ccc(NC(=O)c2c(NCc3ccccc3)[nH]c(=O)[nH]c2=O)cc1 was run?
Its inhibition is -10.9% (inactive).

For CN(C)C(=O)N1CCN(C(=O)[C@@H](Cc2ccccc2)NC(=O)[C@H]2O[C@@H](n3ccc(N)nc3=O)[C@H](O)[C@@H]2O)CC1, which inhibition is on record?
The inhibition was 5.01% (inactive).

Which inhibition does the source give for COc1ccc(N2CCN(C(c3cc4ccc(C)cc4[nH]c3=O)c3nnnn3C3CCCC3)CC2)cc1 (stereo unspecified) here?
The inhibition was 7.55% (inactive).

C#CCN([C@@H](C)C(=O)OCC)S(=O)(=O)c1ccc(Br)cc1F was tested. Which inhibition did it give?
The inhibition was -5.91% (inactive).

How did the inhibition turn out when COCCCNc1ccn2nc(-c3ccc(CC(C)C)cc3)cc2n1 was run?
The inhibition was 12.8% (inactive).

How did the inhibition turn out when COC(=O)C1=C(C)N(Cc2ccc(C(F)(F)F)cc2)C(=NCc2ccccc2)NC1c1ccccc1C(F)(F)F (stereo unspecified) was run?
Its inhibition is 9.08% (inactive).

CN(CC(=O)Nc1cccc(F)c1)C(=O)CC1CCCC1 was tested. Which inhibition did it give?
The inhibition was -2.56% (inactive).

With CCNS(=O)(=O)c1ccc(NC(=O)Nc2cccc(C(F)(F)F)c2)cc1 as the compound, how does the inhibition read?
The inhibition was 28.9% (active).

Which inhibition does the source give for Brc1ccc(COCCc2cn(Cc3ccccc3)c3ccccc23)cc1 here?
The inhibition was 10.9% (inactive).

With CCOC(=O)c1ccc(NC(=O)c2c(N)n(C)c(=O)[nH]c2=O)cc1 as the compound, how does the inhibition read?
The inhibition was 11% (inactive).

Which inhibition does the source give for CCc1cccc(NC(=O)C2CCCN(S(=O)(=O)c3ccc4[nH]c(=O)ccc4c3)C2)c1 (stereo unspecified) here?
The inhibition was -1.05% (inactive).

O=c1[nH]c(-c2ccccc2)cn1C1CCN(Cc2ccc(-c3nc4ccc(F)cc4nc3-c3ccccc3)cc2)CC1 was tested. Which inhibition did it give?
The inhibition was 6.41% (inactive).

For COCCNC(=S)N(C)[C@H]1C[C@H]2c3[nH]c4ccccc4c3CCN2C[C@H]1[C@H](C)O, which inhibition is on record?
The inhibition was 8.23% (inactive).

How did the inhibition turn out when COc1ccc(C(CNC(=O)c2cccc(NS(=O)(=O)c3ccc(C)c(F)c3)c2)N2CCCC2)cc1 (stereo unspecified) was run?
Its inhibition is 16.5% (inactive).

For COc1ccc(/C=C2\SC(=S)N(CCCC(=O)NC3CCCC3)C2=O)cc1OC, which inhibition is on record?
The inhibition was 25.1% (active).

For COc1ccc(NC(=O)c2cn(-c3ccccc3)nc2SC)cc1, which inhibition is on record?
Its inhibition is 25.1% (active).

For COC(=O)[C@]12C[C@H](CC(=O)NCCC(C)C)C(=O)N(CCc3ccc(OC)c(OC)c3)C1=C[C@H](C(C)(C)C)O[C@@H]2C, which inhibition is on record?
The inhibition was 6.73% (inactive).

Which inhibition does the source give for COC(=O)CCc1sc(Nc2ccc(Br)cc2)nc1-c1ccc(OC)cc1 here?
Its inhibition is 7.69% (inactive).

COc1ccccc1OCC(=O)OCn1c(SC)nnc(C)c1=O was tested. Which inhibition did it give?
Its inhibition is 25.6% (active).

For Fc1ccc(-c2ccc(-c3nn4c(-c5ccco5)nnc4s3)o2)cc1, which inhibition is on record?
Its inhibition is 3.63% (inactive).

How did the inhibition turn out when CSc1ccc(Oc2cccc3c2S(=O)(=O)N([C@H](C)c2ccccc2)C[C@@H](COCc2ccccc2)O3)cc1C was run?
The inhibition was -6.49% (inactive).

CC(C)[C@@H](C)/C=C/[C@@H](C)[C@H]1CC[C@@H]2[C@]1(C)CCC1[C@]23C=C[C@]2(C[C@@H](O)CC[C@]12C)N(c1ccc([N+](=O)[O-])cn1)O3 (stereo partly specified) was tested. Which inhibition did it give?
The inhibition was 2.09% (inactive).

Cc1cc(N2CCN(C(=O)OC(C)(C)C)C[C@H]2C)ccc1N1CCN(Cc2ccccc2)[C@H](C)C1 was tested. Which inhibition did it give?
The inhibition was 1.76% (inactive).

O=C(O)CSCc1ccc(C(=O)O)o1 was tested. Which inhibition did it give?
Its inhibition is 25.2% (active).

O=C(N[C@H](C(=O)N1CCC[C@H]1C(=O)NCCc1ccccc1Cl)c1ccccc1)c1ccccc1 was tested. Which inhibition did it give?
The inhibition was 0.74% (inactive).

With CC(C)C[C@H](NC(=O)CC1CCCC1)C(=O)N1CCC[C@H]1C(=O)NCc1ccccc1 as the compound, how does the inhibition read?
Its inhibition is 2.12% (inactive).

Which inhibition does the source give for C[C@@H](CN1C2=NC[C@@H](Cc3ccccc3)N2C[C@H]1Cc1ccc(O)cc1)NC(=O)CCC1CCCCC1 here?
The inhibition was 6.99% (inactive).

With COc1ccc(S(=O)(=O)Nc2ccc3c(c2)C(=O)N([C@H](C)CO)C[C@H](C)[C@@H](CN(C)C)OCCCC[C@H](C)O3)cc1 as the compound, how does the inhibition read?
Its inhibition is 1.2% (inactive).

How did the inhibition turn out when CC(=O)c1ccc(S(=O)(=O)NCC2CCN(C(=O)C(=O)c3cccs3)CC2)cc1 was run?
Its inhibition is 0.05% (inactive).

For CC(C)CNc1cccc2c1S(=O)(=O)N[C@H](C)CO2, which inhibition is on record?
Its inhibition is 1.59% (inactive).

Which inhibition does the source give for C=CC[C@]12C[C@@]3(O[C@H](c4ccc(C(F)(F)F)cc4)N=C3C[C@H](c3ccc(OC)cc3)[C@H]1C)N(C1CCN(Cc3ccccc3)CC1)C2=O here?
Its inhibition is 4.67% (inactive).

Which inhibition does the source give for COc1ccc(CCNC(=O)CCC(=O)NC2CCCCC2)cc1OC here?
The inhibition was 9.15% (inactive).

For CC1(C)Cc2nc3sc4c(SCC(=O)NC(c5ccccc5)c5ccccc5)ncnc4c3cc2CO1, which inhibition is on record?
The inhibition was -6.88% (inactive).

Which inhibition does the source give for Nc1[nH]c(C(=O)c2ccc(Br)cc2)c(-c2ccc3c(c2)OCO3)c1C(=O)NCCc1c[nH]c2ccccc12 here?
The inhibition was 15.2% (inactive).

Which inhibition does the source give for Cc1cc2c(nc1C)CCCN2C here?
Its inhibition is -0.08% (inactive).

With O=C(C(=O)N1CCC(CNC(=O)c2cccnc2Cl)CC1)c1cccs1 as the compound, how does the inhibition read?
Its inhibition is 12.7% (inactive).

How did the inhibition turn out when Nc1ncnc2c1ncn2[C@@H]1O[C@H](C(=O)N[C@@H](CCc2ccccc2)C(=O)N2CCCN(Cc3cccs3)CC2)[C@@H](O)[C@H]1O was run?
Its inhibition is -6.61% (inactive).

COC(=O)CSc1ncnc2c1cnn2-c1ccc(C)cc1C was tested. Which inhibition did it give?
Its inhibition is 8% (inactive).

With O=C(NCc1ccccc1)[C@@H]1CCCN1C(=O)[C@@H](NS(=O)(=O)c1ccc(F)cc1F)C1CCCCC1 as the compound, how does the inhibition read?
Its inhibition is 2.51% (inactive).

How did the inhibition turn out when CCO[C@H]1OC(C(=O)N2CCCCCCC2)=C[C@@H](c2ccc(C(F)(F)F)cc2)[C@@H]1CCCO was run?
Its inhibition is 5.85% (inactive).

OC(COc1cccc(OCC(O)CN2CCCC2)c1)CN1CCCC1 (stereo unspecified) was tested. Which inhibition did it give?
Its inhibition is 28.2% (active).

With COc1ccc(NC(=O)N(C)C[C@@H]2OCCCC[C@@H](C)Oc3ccc(NC(=O)NC4CCCCC4)cc3C(=O)N([C@H](C)CO)C[C@@H]2C)cc1 as the compound, how does the inhibition read?
The inhibition was -0.56% (inactive).
